Results as given in ChEMBL document CHEMBL1275535, “Pharmacodynamic modeling of aminoglycosides against Pseudomonas aeruginosa and Acinetobacter baumannii: identifying dosing regimens to suppress resistance development” (2008).
In brackets after ≈: the same amount, converted by molar mass. Activity calls are given as the source filed them. The calls are words filed in the database; no cut-off is given here.

Tests used:
[1] = system: Acinetobacter baumannii; test: Antibacterial activity against Acinetobacter baumannii ATCC BAA 747 after 24 hrs by modified broth macrodilution method; format: functional; settings: ATCC BAA 747, 24 h
Outline: (§1)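 Ca-MHB broth macrodilution per modified CLSI method, with serial twofold aminoglycoside dilutions and about 5 x 10^5 CFU/ml final inoculum from isolates subcultured twice on 5% blood agar. MIC was the lowest concentration with no visible growth after 24 h at 35°C in ambient air. Run in duplicate and repeated on at least one separate day.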

[2] = system: Acinetobacter baumannii; test: Bactericidal activity against Acinetobacter baumannii ATCC BAA 747 assessed as growth rate constant for the bacterial population by time-kill study; format: functional
Outline: (§2)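 24-h time-kill data at a baseline inoculum of 10^7 CFU/ml were fitted to a mathematical model of a heterogeneous population. The fit ran in two steps. Growth rate (Kg) and maximal population size came from placebo control experiments. Those estimates were then held fixed while the kill-function parameters (maximal kill rate, concentration for 50% of maximal kill) were fitted to all active-treatment data together.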

[3] = system: Acinetobacter baumannii; test: Bactericidal activity against Acinetobacter baumannii ATCC BAA 747 assessed as maximum population size by time-kill study; format: functional; outline: as §2
[4] = system: Acinetobacter baumannii; test: Bactericidal activity against Acinetobacter baumannii ATCC BAA 747 assessed as maximal kill rate constant for the bacterial population by time-kill study; format: functional; outline: as §2
[5] = system: Acinetobacter baumannii; test: Bactericidal activity against Acinetobacter baumannii ATCC BAA 747 assessed as concentration to achieve 50% of the maximal kill rate for the bacterial population by time-kill study; format: functional; outline: as §2
[6] = system: Acinetobacter baumannii; test: Bactericidal activity against Acinetobacter baumannii ATCC BAA 747 at >16 mg/liter after 2 hrs by time-kill study; format: functional, organism-based
[7] = system: Pseudomonas aeruginosa; test: Ratio of Cmax to MIC for Pseudomonas aeruginosa ATCC 27853 in PK/PD model at 1500 mg administered every 12 hrs; format: functional
[8] = system: Pseudomonas aeruginosa; test: Ratio of Cmax to MIC for Pseudomonas aeruginosa ATCC 27853 in PK/PD model at 2000 mg administered every 24 hrs; format: functional
[9] = system: Pseudomonas aeruginosa; test: Antibacterial activity against Pseudomonas aeruginosa ATCC 27853 after 24 hrs by modified broth macrodilution method; format: functional, organism-based; outline: as §1
[10] = system: Pseudomonas aeruginosa; test: Bactericidal activity against Pseudomonas aeruginosa ATCC 27853 assessed as growth rate constant for the bacterial population by time-kill study; format: functional, organism-based
Outline: (§3)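 Parameters were fitted by mathematical modeling to 24 h time-kill data with gentamicin at 0 to 32 mg/liter and a baseline inoculum of 10^7 CFU/ml. Intrinsic growth rate (Kg) and maximal population size came from placebo controls. Kill-function parameters were then fitted to all active-treatment data simultaneously.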

[11] = system: Pseudomonas aeruginosa; test: Bactericidal activity against Pseudomonas aeruginosa ATCC 27853 assessed as maximum population size by time-kill study; format: functional, organism-based; outline: as §3
[12] = system: Pseudomonas aeruginosa; test: Bactericidal activity against Pseudomonas aeruginosa ATCC 27853 assessed as maximal kill rate constant for the bacterial population by time-kill study; format: functional, organism-based; outline: as §3
[13] = system: Pseudomonas aeruginosa; test: Bactericidal activity against Pseudomonas aeruginosa ATCC 27853 assessed as concentration to achieve 50% of the maximal kill rate for the bacterial population by time-kill study; format: functional, organism-based; outline: as §3

## NCC[C@H](O)C(=O)N[C@@H]1C[C@H](N)[C@@H](O[C@H]2O[C@H](CN)[C@@H](O)[C@H](O)[C@H]2O)[C@H](O)[C@H]1O[C@H]1O[C@H](CO)[C@@H](O)[C@H](N)[C@H]1O [AMIKACIN]
[1]
  MBC: 8 µg/mL (≈ 13.7 µM)
  MIC: 4 µg/mL (≈ 6.83 µM)
[2]
  Activity: 0.55 h⁻¹
[3]
  Activity: 6.62 ×10⁸ CFU/ml
[4]
  Activity: 27.81 h⁻¹
[5]
  C50k: 1.56 mg/L
[6]
  Activity: Active
[7]
  Ratio: 13
[8]
  Ratio: 20

## GENTAMICIN
[9]
  MBC: 2 µg/mL
  MIC: 2 µg/mL
[10]
  Activity: 0.48 h⁻¹
[11]
  Activity: 9.8 ×10⁸ CFU/ml
[12]
  Activity: 4.68 h⁻¹
[13]
  C50k: 0.72 mg/L
[7]
  Ratio: 36
[8]
  Ratio: 30
